High-throughput results deposited in PubChem BioAssay by The Scripps Research Institute Molecular Screening Center.
OX1R antag-1: blocks the human orexin 1 receptor; O43613; CHO/OX1R cells, Fluo-8 calcium fluorescence, orexin A; inhibition, % at 5 µM; 330,000 tested, 0.43% active;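 active = inhibition above its plate's threshold, mean inhibition of all tested compounds on the plate plus 3 SD, cut at about 37% in these data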;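 also: 0% = orexin A challenge wells and 100% = SB-334867-A antagonist wells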
Target sequence (O43613 whole entry, looked up): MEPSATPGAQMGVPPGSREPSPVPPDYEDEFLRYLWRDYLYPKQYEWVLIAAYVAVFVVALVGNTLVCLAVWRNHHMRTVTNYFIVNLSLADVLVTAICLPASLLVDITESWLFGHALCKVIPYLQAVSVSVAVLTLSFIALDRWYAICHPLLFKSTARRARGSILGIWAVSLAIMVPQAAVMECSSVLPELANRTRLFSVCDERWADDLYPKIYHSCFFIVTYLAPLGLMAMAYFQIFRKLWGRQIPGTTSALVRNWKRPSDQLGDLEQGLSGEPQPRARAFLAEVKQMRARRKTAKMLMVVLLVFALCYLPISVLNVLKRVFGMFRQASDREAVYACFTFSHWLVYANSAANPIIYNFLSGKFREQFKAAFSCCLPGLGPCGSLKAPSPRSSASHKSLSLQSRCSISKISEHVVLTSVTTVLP
OX1R antag-2: OX1R (human) antagonism; AID 485270; OX1R-expressing cells, FRET antagonist read-out; inhibition, % at 6.6 µM; O43613; 330,000 tested, 1.8% active; in the data active = inhibition mostly above about 38%, no sharp cut-off; inactive = mostly below about 40%;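 also: 0% = agonist challenge alone and 100% = reference antagonist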
CHO parental Ca: signal in parental CHO cells, OX1R antagonist counter-screen; parental CHO-K1, ATP-induced calcium, Fluo-8 fluorescence; inhibition, % at 5.6 µM; 330,000 tested, 0.63% active;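 active = inhibition above that plate's mean sample inhibition plus 3 SD, cut at about 26% in these data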;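 also: 0% = ATP-challenged DMSO wells and 100% = DMSO wells without ATP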
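Test system: untransfected parental CHO cell line; also added: ATP stimulus; dosing: 5.6 µM, single dose; signal: calcium-sensitive Fluo-8 fluorescence; measure: percent inhibition of ATP-evoked calcium rise, normalized to controls; benchmarks: low control ATP plus DMSO, high control DMSO only; replication: one well per compound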
GalR3 antagonist: antagonists of human GalR3; HEK293 GalR3-CNG cAMP membrane potential fluorescence; galR3 body fused to GalR1 C-terminus; 360,000 tested, 0.44% active; inhibition, % at 3 µM;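 active = inhibition above the screen-wide average plus 3 SD, cut at about 13% in these data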;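 also: forskolin and galanin both at EC90 stimulate the cells; cAMP rise reported by CNG channel membrane potential dye signal; 0% = forskolin plus galanin with DMSO and 100% = forskolin alone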
GPR7 antag: human neuropeptides B/W receptor 1 antagonism. P48145. GPR7-expressing cells, fluorescence antagonist assay. inhibition, % at 4.4 µM. 290,000 tested, 1.1% active. AID 1861; in the data active = inhibition above about 16%, passing the limit was not always enough;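 also: cells stimulated with the agonist NPW; 0% = agonist with vehicle and 100% = vehicle without agonist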
Starred values were filed as active, the others as inactive; nt = no result shown. In the library only some 3.1% were active in any assay of this set; here they are far more common.

SMILES	OX1R antag-1	OX1R antag-2	CHO parental Ca	GalR3 antagonist	GPR7 antag
CC(=O)Nc1sc(C)c(C)c1C(=O)OCC(=O)Nc1ccccc1	-5	13	-5	-6	nt
Cc1ccc(-n2c(SCC(=O)N3CC(=O)Nc4ccccc43)nc3ccccc3c2=O)cc1C	15	72*	9	-3	9
CCCCn1c(N)c(Sc2ccccc2[N+](=O)[O-])c(=O)[nH]c1=O	-23	55*	-5	-7	-6
COc1cc(/C=C2\SC(=S)N(NC(=O)c3ccccc3O)C2=O)ccc1O	21	25	35*	-11	35
Cc1nn(-c2ccccc2)c(C)c1NC(=O)COC(=O)c1cc(Br)ccc1O	-4	39	-2	-4	nt
CCCc1cc(=O)oc2c3c(cc(OCC(=O)N[C@@H](C)C(=O)O)c12)OC(C)(C)CC3	-16	8	-4	-11	-3
Nc1ccc2nc3c(=O)n(CCc4ccccc4)c(=O)[nH]c3nc2c1	42*	19	36*	-6	7
c1ccc2c(c1)oc1c(Nc3ccc4c(c3)OCCO4)ncnc12	-3	72*	-33	-6	-4
CCc1ccc(N=Nc2ccc(O)c3[nH]cnc23)cc1	47*	-1	30	-6	nt
O=C(Nc1cnccn1)c1ccc(Cl)cc1	4	-14	-1	-4	1
O=C(N/N=C/c1ccc2nccnc2c1)c1ccncc1	-5	55*	-7	-5	8
CCCCC#Cc1ccc(C(=O)NNC(=O)Nc2ccccc2)o1	-19	5	35*	0	1
CCOc1ccccc1NC(=O)C(Sc1nnc2ccccn12)c1ccccc1 (stereo not given)	-6	41*	-15	0	-12
CC1CN(CC(O)COc2ccc(C(C)C)cc2)CC(C)O1 (stereo not given)	-19	21	-9	-5	-7
Cc1cc(=O)[nH]c(-c2ccccc2)n1	-27	1	-9	1	1
O=[N+]([O-])c1cnn2cc(Br)cnc12	-14	74*	2	0	1
CC1CCc2nc(NC(=O)C3COc4ccccc4O3)sc2C1 (stereo not given)	-32	39*	-21	nt	-3
COC(=O)c1cc(S(=O)(=O)NCC2CCN(C(=O)C(=O)c3cc4ccccc4o3)CC2)cs1	nt	nt	nt	-6	nt
CC(CCc1ccccc1)NC(=O)C(Cc1ccccc1)NS(=O)(=O)c1cccs1 (stereo not given)	-18	38*	-21	-1	6
CC(Sc1nc(N)cc(=O)[nH]1)C(=O)Nc1sc2c(c1C#N)CCCC2 (stereo not given)	31	11	34*	-1	-2
Cc1nnc(NC(=O)C2CCN(S(=O)(=O)c3cc([N+](=O)[O-])ccc3Cl)CC2)o1	-6	28*	-8	0	nt
COc1ccc(/C=C2/SC(=O)N(NS(=O)(=O)c3ccccc3)C2=S)cc1OC	-5	43*	-17	-6	-5
COc1ccc(/C=N/Nc2ncccc2[N+](=O)[O-])c(OC)c1	-7	50*	-13	-4	-16
CC1=CC(C)(C)N(S(=O)(=O)c2ccc(C)cc2)c2cc(C)ccc21	1	18	49*	-1	17
O=C(NCC1CCCO1)c1cc2c([nH]c3ccccc32)c(-c2cccc(Cl)c2)n1 (stereo not given)	9	50*	1	nt	-6
SMILES	OX1R antag-1	OX1R antag-2	CHO parental Ca	GalR3 antagonist	GPR7 antag
Cc1noc(C)c1COC(=O)c1cc(S(=O)(=O)N2CCOCC2)ccc1F	-16	20	-11	-2	nt
Cc1ccc(C(C)NC(=O)/C(C#N)=C\c2c(C)[nH]c3ccccc23)cc1 (stereo not given)	-5	18	33*	-7	7
N#CCCN1CCN(C2=NC(=O)/C(=C\c3cccs3)S2)CC1	-5	42*	11	-10	-7
CCOC(=O)CCS(=O)(=O)c1nc(-c2ccccc2)cc(C(F)(F)F)n1	-10	39	-7	nt	26*
COc1ccc(S(=O)(=O)N(C)c2ccc(C(=O)NC3CCCC3)cc2)cc1	-29	30	-17	0	-8
O=[N+]([O-])c1cc(C(F)(F)F)cc([N+](=O)[O-])c1N1CCN(S(=O)(=O)c2ccccc2)CC1	-5	17	-7	2	-2
CN(C)c1ncnc2c1ncn2C1OC(CO)C(O)C1O (stereo not given)	-5	14	-4	0	-7
CCOc1ccc(OCCCC(=O)N2CCN(S(=O)(=O)c3ccccc3C#N)CC2)cc1	-23	5	-18	-2	nt
CCCCCn1c2c(c(=N)c3ccccc31)CCC2	-10	11	5	6	-1
O=C(NC1CCN(Cc2ccccc2)CC1)C1CCN(S(=O)(=O)c2cccc3nsnc23)CC1	-20	71*	-17	-5	-4
CCS(=O)(=O)n1nc(-c2ccccc2)cc1N	-10	27	6	-2	-12
Cc1ccc(C(=O)COC(=O)c2cccc([N+](=O)[O-])c2)s1	-9	9	-13	-8	nt
CC(C)n1cc(/C=N\NC(=O)c2cc3c(ccc4ccccc43)o2)c2ccccc21	nt	nt	nt	0	-9
C[C@@H]1ON(C)[C@H]2C[C@H]3c4[nH]c5c(-c6cccc(Cl)c6)cccc5c4CCN3C(=O)[C@@H]12	nt	nt	nt	-1	nt
CC(C)OCCCNc1nc(-c2ccccc2)nc2ccccc12	23	51*	-17	-13	-18
O=C(N[C@H](c1cccc(Br)c1)[C@@H]1CCCC=C1c1ccccc1)C(F)(F)F	nt	nt	nt	-8	nt
CCOC(=O)CSc1nnc2c3ccccc3n(C)c2n1	-14	16	-13	1	-3
Cc1noc(C)c1CC(=O)Nc1ccc2c(c1)OCO2	-24	6	-10	-3	nt
CC(=O)/C(=N/Nc1cccc(Cl)c1)Sc1nnc(C(O)c2ccccc2)n1-c1ccccc1 (stereo not given)	-30	7	-25	-2	27*
O=C(CN1C(=O)NC(CCc2ccccc2)C1=O)NC1CC1 (stereo not given)	-1	7	-7	-5	24*
COc1ccc(OCc2cc(C(=O)NCC3CCCCO3)no2)c(Cl)c1 (stereo not given)	6	1	-8	-3	6
CN(CCCC(=O)O)S(=O)(=O)c1ccc2c(c1)C(=O)c1cc(S(=O)(=O)N(C)CCCC(=O)O)ccc1-2	-6	51*	-5	-2	-10
COc1cccc(OC)c1C(=O)Nc1sc2c(c1C#N)CCC2	-11	55*	-6	-2	-1
CCCn1cnc2c(=S)nc(N)[nH]c21	-1	8	-2	-3	18*
O=S(=O)(Nc1nc2ccccc2nc1NCc1ccco1)c1ccccc1	-16	20	-9	-3	-7
